Experimental data: ChEMBL document CHEMBL1149670, “Fluorine-containing aryloxyethyl thiocyanate derivatives are potent inhibitors of Trypanosoma cruzi and Toxoplasma gondii proliferation” (Bioorg Med Chem Lett, 2007)
In brackets after ≈: the same amount, converted by molar mass.

These molecules were tested on Trypanosoma cruzi (assay: Antiparasitic activity against Trypanosoma cruzi Y infected gamma irradiated L6E9 myoblast). Conditions: L6E9, light or radiation study.

Compound | IC50 [µg/mL]
N#CSCCOc1ccc(Oc2cccc(F)c2)cc1 | 1.74 (≈ 6.01 µM)
Fc1cccc(Oc2ccc(OCCOC3CCCCO3)cc2)c1 (stereo unspecified) | > 20
N#CSCCOc1ccc(Oc2ccc(F)cc2)cc1 | 1.95 (≈ 6.74 µM)
Fc1ccc(Oc2ccc(OCCOC3CCCCO3)cc2)cc1 (stereo unspecified) | > 20
N#CSCCOc1ccc(Oc2ccccc2)cc1 | 2.6 (≈ 9.58 µM)

The molecules below were run on Trypanosoma cruzi (assay: Antiparasitic activity against Trypanosoma cruzi Y amastigotes infected gamma irradiated L6E9 myoblast). Conditions: L6E9, light or radiation study.
Assay type: functional, organism-based
Summary of the method: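 Gamma-irradiated L6E9 myoblasts were kept in DMEM with 20% FCS for 24 h at 37 °C and 5% CO₂. They were then infected with Y-strain trypomastigotes or amastigotes (4.17 × 10⁶/well) for 2 h at 37 °C and 7% CO₂, then washed. [5,6-³H]uracil and aqueous drug solutions were added for 72 h. TCA-precipitable counts were taken on day 3, and percent inhibition was calculated from cpm differences versus control.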

Compound | IC50 [µM]
N#CSCCOc1ccc(Oc2cccc(F)c2)cc1 | 4.3
Fc1cccc(Oc2ccc(OCCOC3CCCCO3)cc2)c1 (stereo unspecified) | 19
N#CSCCOc1ccc(Oc2ccc(F)cc2)cc1 | 3.7
Fc1ccc(Oc2ccc(OCCOC3CCCCO3)cc2)cc1 (stereo unspecified) | 14.4
N#CSCCOc1ccc(Oc2ccccc2)cc1 | 12

These molecules were tested on Toxoplasma gondii (assay: Antiparasitic activity against Toxoplasma gondii tachyzoites m2m3 infected HFF cells). Conditions: not given.
Assay type: functional, organism-based
Summary of the method: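 YFP-expressing m2m3 tachyzoites, filtered and needle-passed, were inoculated at 10⁴/ml onto confluent HFF monolayers. Medium was DMEM with 10% fetal bovine serum, 2 mM glutamine and 1 mM pyruvate, with drugs serially diluted in it. Plates were held at 37 °C and read daily for fluorescence from the bottom (ex 510, em 540 nm). IC50 came from fitting I = Imax·C/(IC50 + C), with Imax = 100%.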

Compound | IC50 [µM]
O=C1C(O)=C([C@H]2CC[C@H](c3ccc(Cl)cc3)CC2)C(=O)c2ccccc21 [ATOVAQUONE] | 0.29
N#CSCCOc1ccc(Oc2cccc(F)c2)cc1 | 15.8
Fc1cccc(Oc2ccc(OCCOC3CCCCO3)cc2)c1 (stereo unspecified) | 3.99
N#CSCCOc1ccc(Oc2ccc(F)cc2)cc1 | 3.85
Fc1ccc(Oc2ccc(OCCOC3CCCCO3)cc2)cc1 (stereo unspecified) | 6.16
N#CSCCOc1ccc(Oc2ccccc2)cc1 | 2.8
